In ChEMBL document CHEMBL1158025, “Antimalarial activity of macrocyclic trichothecenes isolated from the fungus Myrothecium verrucaria” (J Nat Prod, 1999):
In brackets after ≈: the same amount, converted by molar mass.

Assays:
Vero [1] = assay: Cytotoxicity against african green monkey Vero cells; format: functional, cell-based, Chlorocebus sabaeus
[2] = Cytotoxicity against human BC1 cells; format: functional, cell-based
Plasmodium falciparum = assay: Antimalarial activity against Plasmodium falciparum K1 by [3H]hypoxanthine uptake; format: functional, organism-based
Outline: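 P. falciparum K1 (multidrug-resistant) asexual erythrocytic stages were kept in continuous in vitro culture. Activity was measured by a microculture radioisotope method. EC50 is the concentration giving 50% reduction in parasite growth, read as in vitro [3H]hypoxanthine uptake.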

KB [3] = assay: Cytotoxicity against human KB cells; format: functional, cell-based
KB [4] = assay: Cytotoxicity against human KB cells at 20 ug/mL; format: functional
[5] = Cytotoxicity against human BC1 cells at 20 ug/mL; format: functional
Vero [6] = assay: Cytotoxicity against african green monkey Vero cells at 20 ug/mL; format: functional; conditions: Chlorocebus sabaeus

Row | Compound | EC50 (Vero [1]) [ng/mL] | EC50 [2] [ng/mL] | EC50 (Plasmodium falciparum) [ng/mL] | EC50 (KB [3]) [ng/mL] | inhibition at 20 µg/mL (KB [4]) [%] | inhibition at 20 µg/mL [5] [%] | inhibition at 20 µg/mL (Vero [6]) [%]
1 | CC1=C[C@H]2O[C@@H]3C[C@H]4OC(=O)/C=C\C=C\C(=O)OCC/C(C)=C/C(=O)OC[C@@]2(CC1)[C@]4(C)[C@]31CO1 [VERRUCARIN J] | 1.2 (≈ 2.48 nM) | 14 (≈ 28.9 nM) | 0.2 (≈ 0.413 nM) | 3.9 (≈ 8.05 nM) | – | – | –
2 | CC(=O)O[C@H](C)[C@H]1/C=C/C=C\C(=O)O[C@@H]2C[C@H]3O[C@@H]4C=C(C)CC[C@]4(COC(=O)/C=C(\C)CCO1)[C@]2(C)[C@]31CO1 [RORIDIN E ACETATE] | 4.1 | 15 | 0.06 | 14 | – | – | –
3 | CC1=C[C@H]2O[C@@H]3C[C@H]4OC(=O)/C=C\C=C\C(=O)OCC[C@@H](C)[C@H](O)C(=O)OC[C@@]2(CC1)[C@]4(C)[C@]31CO1 [VERRUCARIN A] | 1.1 (≈ 2.19 nM) | 4.2 (≈ 8.36 nM) | 0.9 (≈ 1.79 nM) | 1.2 (≈ 2.39 nM) | – | – | –
4 | CC1=C[C@H]2O[C@@H]3C[C@H]4OC(=O)/C=C\C=C\[C@H]([C@@H](C)O)OCC/C(C)=C/C(=O)OC[C@@]2(CC1)[C@]4(C)[C@]31CO1 [RORIDIN E] | 0.4 (≈ 0.777 nM) | 0.7 (≈ 1.36 nM) | 0.15 (≈ 0.291 nM) | 0.5 (≈ 0.972 nM) | – | – | –
5 | C[C@@H]1CC[C@H]2[C@@H](C)C(=O)O[C@@H]3O[C@@]4(C)CC[C@@H]1[C@]32OO4 [ARTEMISININ] | – | – | – | – | < 50 | < 50 | < 50
6 | CC1=C[C@H]2O[C@@H]3C[C@H]4OC(=O)/C=C\C=C\[C@H]([C@@H](C)O)OCC[C@@H](C)[C@H](O)C(=O)OC[C@@]2(CC1)[C@]4(C)[C@]31CO1 [RORIDIN A] | 1.7 (≈ 3.19 nM) | 5 (≈ 9.39 nM) | 0.31 (≈ 0.582 nM) | 1 (≈ 1.88 nM) | – | – | –
